Hits are enriched below; roughly 3.5% of the tested compounds scored in any of these assays.
MrgX1 PAM = human MrgX1 positive allosteric modulation, primary screen. B-score at 10 µM. AID 588675. Q96LB2. 310,000 tested, 0.63% active. MrgX1-HEK293, Fluo-4 calcium flux, FDSS; active compounds read high;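 active = plate-corrected calcium response at least 3 library SD above typical, normal starting fluorescence, not activating the receptor alone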;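 also: compound read alongside a low EC10 to EC30 dose of BAM8-22 agonist; peak minus trough fluorescence over baseline measured at the second addition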
Target sequence (Q96LB2 whole entry, looked up): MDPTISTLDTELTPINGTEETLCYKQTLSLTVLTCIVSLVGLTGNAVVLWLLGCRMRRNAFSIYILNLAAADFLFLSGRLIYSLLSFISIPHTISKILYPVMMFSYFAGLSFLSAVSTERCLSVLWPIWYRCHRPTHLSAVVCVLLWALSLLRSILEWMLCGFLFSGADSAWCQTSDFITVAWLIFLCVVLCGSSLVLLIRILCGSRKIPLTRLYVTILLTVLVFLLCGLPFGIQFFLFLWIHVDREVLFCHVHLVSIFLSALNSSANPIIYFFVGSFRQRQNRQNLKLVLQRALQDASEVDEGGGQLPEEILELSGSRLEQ
RGS4 pot = RGS4 potentiation or activation; HEK293 M3R/inducible RGS4, carbachol calcium flux Fluo4; active compounds read low; 310,000 tested, 0.92% active; B-score at 10 µM;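 active = B-score of the integrated calcium signal more than 4 SD below the library mean, with starting fluorescence not abnormally high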;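 also: negative B-score means reduced calcium response which marks RGS4 activation or potentiation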
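Assay system: HEK293 FlpIn-TREx cells, stable M3R, doxycycline-inducible RGS4 / Probe or stimulus: carbachol, ECmax concentration / Times: overnight RGS4 induction, 30 min dye load 37 °C, 20 min compound RT / Signal: kinetic calcium fluorescence imaging with Fluo4-AM dye, 2 µM / Measure: Agonist-evoked peak-minus-minimum fluorescence over baseline, integrated ratio, B score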
MrgX1 ag = agonists of human MrgX1 receptor; Q96LB2; MrgX1-HEK293 cells, Fluo-4 calcium fluorescence, agonist mode; active compounds read high; B-score at 10 µM; 310,000 tested, 0.44% active; AID 588627;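 active = calcium response B-score plate-corrected fluorescence ratio at least 3 library SD, with starting fluorescence B-score inside 5 SD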
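Material: HEK293 cells stably expressing human MrgX1 receptor | Quantity: 15,000 cells per well | Times: Cells plated overnight, dye loaded 0.5 h 37 °C, 0.5 h room temperature | Measured by: Kinetic Fluo-4 NW fluorescence of intracellular calcium | Control set: Positive and negative controls per plate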
MrgX1 antagonist = human MrgX1 receptor antagonism, primary screen; MRGX1-HEK293 calcium flux, Fluo-4, BAM8-22 antagonism; active compounds read low; Q96LB2; 310,000 tested, 1.3% active; B-score at 10 µM;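 active = calcium-response B-score plate-corrected more than 3 library SD below zero, starting fluorescence within 5 deviations, no agonist response on first addition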;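 also: peak minus trough fluorescence over baseline after final BAM8-22 challenge near maximal dose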
RGS4 block = inhibitors of human RGS4. 310,000 tested, 0.45% active. B-score at 10 µM. HEK293 M3R/RGS4 inducible, Fluo-4 calcium flux; active compounds read high; triggered by carbachol at its EC20. P49798;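 active = B-score, a plate-corrected calcium signal, over three deviations above library mean, with baseline fluorescence within five deviations of library mean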;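 also: RGS4 expression induced by doxycycline in cells with stable M3 receptor; B-score is computed from the integrated fluorescence ratio over baseline after carbachol; higher B-score means a larger calcium signal and so more RGS4 inhibition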
Target sequence (P49798 whole entry, looked up): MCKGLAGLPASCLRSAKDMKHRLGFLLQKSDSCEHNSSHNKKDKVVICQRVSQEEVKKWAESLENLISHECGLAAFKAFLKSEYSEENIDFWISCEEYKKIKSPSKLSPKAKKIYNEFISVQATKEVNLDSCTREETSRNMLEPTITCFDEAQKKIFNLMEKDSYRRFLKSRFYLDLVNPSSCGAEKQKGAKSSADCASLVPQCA
Numbers stand for hits; - = inactive; . = no result shown.

SMILES	MrgX1 PAM	RGS4 pot	MrgX1 ag	MrgX1 antagonist	RGS4 block
Cc1ccc(-c2ccnc3nc(-n4cccc4)nn23)o1	-	-	-	-	-
Cc1ccc(C(=O)O/N=C2/CC3CCC2(C)[C@@]3(C)CBr)cc1 (stereo not given in full)	-	-	-	-	-
CCOC(=O)C1(CCCc2ccccc2)CCN(C(=O)CCN2CCCCC2=O)CC1	-	-	-	-	-
COC(=O)[C@@]1(Cc2ccc(F)cc2)[C@H]2c3cc(C(=O)N(C)C)n(CCc4ccc(OC)c(Br)c4)c3C[C@H]2CN1C(=O)c1ccccc1	-	-7.2	-	-	-
CN(C)CCCNC(=O)/C(=C/c1ccc(-c2ccc([N+](=O)[O-])cc2)o1)NC(=O)c1ccccc1	-	-	-	-5.7	-
COC(=O)c1ccc(C23CC4(C2)[C@H](CN(C)[C@@H]4c2ccccc2)C3c2ccc(Cl)nc2)cc1 (stereo not given in full)	-	-7.1	-	-	-
O=C(CNC(=O)[C@@H]1Cc2ccccc2CN1)NCc1ccco1	-	-	-	-	-
Clc1ccccc1C1CC(c2ccccc2)=Nc2ccccc2N1 (stereo not given)	-	-7.4	-	-	-
N#C/C(=C/c1ccc(N2CCCCCC2)o1)c1ccc(F)cc1	18	-	-	-	-
COc1ccc(CNC(=O)Cn2nnc3ccccc3c2=O)cc1	-	-	-	-	-
O=C(NCCCn1cccn1)C1CCC(=O)N(Cc2ccccc2F)C1 (stereo not given)	-	-	-	-	-
CC1(c2ccc(OC(F)F)cc2)NC(=O)N(CC(=O)Nc2ccccc2)C1=O (stereo not given)	-	-	29	-	-
O=C1/C(=C\c2cc(Br)cc(Br)c2O)SC(=S)N1Cc1ccccc1	-	-	-	-6.1	-
CCOC(=O)N1CCN(C(=O)c2c[nH]c3ccc(S(=O)(=O)N(C)c4ccccc4C)cc3c2=O)CC1	-	-	-	-	-
CSc1ccccc1OCc1cc(C(=O)NCCN2CCCC(O)C2)no1 (stereo not given)	-	-	-	-	-
CCOC(=O)c1cc(C#N)c(Oc2ccc(F)cc2)nc1-c1ccccc1	-	-	-	-	-
Cc1ccc(C)c(S(=O)(=O)N2CCN(C(=O)c3ccccc3Cc3ccccc3)CC2)c1	-	-	-	-	-
COC(=O)c1ccccc1NC(=O)CN1CCN(C23CC4CC(CC(C4)C2)C3)CC1	-	-8	-	-	-
CCCCN(C)S(=O)(=O)c1ccc(C(=O)Nc2nnc(-c3cccs3)o2)cc1	-	-	31	-	-
Cc1sc(NC(=O)c2ccco2)nc1-c1ccc2c(c1)CC(C)N2C(=O)C1CC1 (stereo not given)	-	-7.1	-	-	-
COc1cc(C(=O)NCC2CCCO2)ccc1OCc1ccccc1Cl (stereo not given)	-	-	-	-	-
COc1ccc(NS(=O)(=O)c2cn(C)cn2)cc1	-	-	-	-	-
COc1ccc(/C=N/Nc2nnc(Cc3ccccc3)c(=O)[nH]2)cc1	-	-	27.8	-	-
CCCCN(CCCNC(=O)Cn1nc(CC)n2c(cc3sc(C)cc32)c1=O)Cc1ccccc1	-	-	-	-	-
CC1CCCCN1CC(=O)NC(c1ccccc1)c1ccccc1 (stereo not given)	-	-7.3	-	-	-
SMILES	MrgX1 PAM	RGS4 pot	MrgX1 ag	MrgX1 antagonist	RGS4 block
CC(C)c1ccc(C(=O)NCCCN2CCOCC2)cc1	-	-	-	-	-
COc1cc2[nH]c(=O)n(CCCCCC(=O)N3CC=C(c4ccccc4)CC3)c(=O)c2cc1OC	-	-8.8	-	-	-
Cc1cc(C(=O)NC2CCCc3c2cnn3-c2ccc(C(C)(C)C)cc2)nn1C (stereo not given)	-	-	-	-	-
N=C(N)c1ccc(OCCCCCOc2ccc(C(=N)N)cc2)cc1	-	-	34.2	-	-
COc1ccc(OC)c(/C=N/NC(=S)NCCc2ccccc2)c1	-	-	-	-	-
CC1=C/C(=N\OS(=O)(=O)c2ccccc2)C(C)=CC1=O	15	.	-	-	.
CCC(NC(=S)NC1CCCCC1)c1ccc(C(C)C)cc1 (stereo not given)	-	-8.5	-	-5.3	-
CCCCNC(=O)Cn1nc([N+](=O)[O-])c([N+](=O)[O-])c1C	-	-	-	-5.4	-
COc1ccc2[nH]c3c(c2c1)CCNC3c1ccc([N+](=O)[O-])o1 (stereo not given)	-	-	-	-5.6	-
Cc1cc(/C=C2\C(=N)N3N=C(C(C)C)SC3=NC2=O)c(C)n1-c1ccccc1	-	-	-	-	-
C[N+](C)(C)CCOC(=O)C1(c2ccccc2)CCCC1	-	-8.22	-	-	-
COc1ccc(N=C2S/C(=C\c3ccc(Cl)c([N+](=O)[O-])c3)C(=O)N2CCN(C)C)cc1	-	-	-	-	13
Cc1c(C(=O)NCCCN2CCOCC2)sc2nc(-c3ccccc3)cn12	-	-	-	-7.3	-
CC(C)(C)n1nnnc1C(c1cccnc1)N1CCN(c2cccc(C(F)(F)F)c2)CC1 (stereo not given)	-	-	-	-	-
CC(C)CSc1oc(-c2ccco2)nc1S(=O)(=O)c1ccccc1	-	-	-	-	-
O=c1cc(C(F)(F)F)[nH]c(=S)n1-c1ccccc1	-	-	-	-	-
Cc1ccc(N2CC(C(=O)OCC(=O)c3ccc(C)c([N+](=O)[O-])c3)CC2=O)cc1 (stereo not given)	-	-	-	-	-
COc1cc(/C=C2/C(=N)N3C=CSC3=NC2=O)ccc1OCCOc1ccc(NC(C)=O)cc1	14	-	-	-	-
CC[C@@]12C(=O)N(c3cccc(Br)c3)C(=O)N1[C@H](c1cccc(C)c1)[C@@H]1C(=O)N(Cc3ccccc3)C(=O)[C@@H]12	-	-	-	-	-
COc1ccc(NC(=O)c2cc(S(=O)(=O)N3CCCCC3)ccc2N2CCCCC2)cn1	-	-7	-	-	-
N#CC1=C(N)n2c(s/c(=C\c3cccs3)c2=O)=C(C#N)C1c1cccs1 (stereo not given)	-	-	-	-7.4	-
COc1ccc(S(=O)(=O)N2CCN(C(=O)c3cc(-c4ccc(Br)cc4)n[nH]3)CC2)cc1OC	-	-7.05	-	-	-
Cc1cc(NS(=O)(=O)c2ccc(NC(=O)CCSc3ccc(F)cc3)cc2)nc(C)n1	-	-	-	-	-
CCN(CC)S(=O)(=O)c1ccc(Cl)c(C(=O)OC2CC(C)OC2=O)c1 (stereo not given)	-	-	-	-	-
Cc1ccc(S(=O)(=O)N2[C@@H](c3ccc(Cl)cc3)C(C(=O)O)=CC[C@H]2c2cccc(C)c2)cc1	-	.	-	-	.
SMILES	MrgX1 PAM	RGS4 pot	MrgX1 ag	MrgX1 antagonist	RGS4 block
COc1cc(/C=C2/C(=O)c3cccc([N+](=O)[O-])c3C2=O)c(Br)cc1O	-	.	35	-	.
O=C(Nc1ccccc1)c1ccccc1NC(=O)C1CCCCC1	-	-	-	-	-
OC(CN1CCOCC1)Cn1c2ccccc2c2ccccc21 (stereo not given)	-	-	-	-	-
COc1ccc(-c2noc(CCC(=O)N3CCC(C)CC3)n2)cc1	-	-	-	-	-
Cc1cc(NC(C)c2ccccc2)n2ncc(-c3ccccc3)c2n1 (stereo not given)	-	-7.03	-	-	-
CN1CCN(/N=C/c2c3ccccc3c(Cl)c3ccccc23)CC1	9.3	-	-	-	-

Screening results (PubChem)
